# ChEMBL document CHEMBL1126924, “R2 C-terminal peptide inhibition of mammalian and yeast ribonucleotide reductase” (J Med Chem, 1993)
# What was measured:
# [1] = target: T1, Ribonucleoside-diphosphate reductase large subunit (Mus musculus, UniProt P07742); experiment: Inhibitory activity of compound against mammalian ribonucleotide reductase; Range is 8-20
# T1 sequence (P07742 whole entry): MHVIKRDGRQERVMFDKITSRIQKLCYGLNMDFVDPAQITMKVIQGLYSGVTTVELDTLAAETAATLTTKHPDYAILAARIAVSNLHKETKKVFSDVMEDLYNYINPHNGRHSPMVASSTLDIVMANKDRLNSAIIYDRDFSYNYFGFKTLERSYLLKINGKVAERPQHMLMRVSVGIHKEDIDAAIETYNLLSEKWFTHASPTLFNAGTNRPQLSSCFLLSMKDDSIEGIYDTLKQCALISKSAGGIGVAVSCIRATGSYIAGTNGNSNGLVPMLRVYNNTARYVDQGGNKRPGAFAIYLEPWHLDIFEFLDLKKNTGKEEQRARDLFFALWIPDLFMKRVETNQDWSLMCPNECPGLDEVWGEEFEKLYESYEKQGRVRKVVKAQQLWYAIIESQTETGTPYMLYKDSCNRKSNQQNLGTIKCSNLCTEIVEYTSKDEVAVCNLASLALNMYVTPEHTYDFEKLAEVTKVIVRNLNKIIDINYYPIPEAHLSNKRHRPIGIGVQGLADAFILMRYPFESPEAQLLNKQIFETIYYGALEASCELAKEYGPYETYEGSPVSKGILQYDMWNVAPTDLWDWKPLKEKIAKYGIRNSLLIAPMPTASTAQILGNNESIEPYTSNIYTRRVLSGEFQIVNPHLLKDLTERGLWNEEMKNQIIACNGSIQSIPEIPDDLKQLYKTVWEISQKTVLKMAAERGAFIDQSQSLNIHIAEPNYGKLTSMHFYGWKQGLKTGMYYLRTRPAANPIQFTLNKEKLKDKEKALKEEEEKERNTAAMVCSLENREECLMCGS
# Procedure, shortened: (§1)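 Calf thymus R1 (1 μg) with cloned mouse R2 (2 μg) expressed in E. coli from pET-M2. CDP reduction was run at 35 °C with DTT as reductant. [³H]dCDP was separated on aminophenylboronate and counted by scintillation.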
# [2] = target: T1, Ribonucleoside-diphosphate reductase large subunit; experiment: Inhibitory activity of compound against mammalian ribonucleotide reductase; Range is 450-620; procedure, shortened: as §1
# [3] = target: T1, Ribonucleoside-diphosphate reductase large subunit; experiment: Inhibitory activity of compound against mammalian ribonucleotide reductase; Range is 48-58; procedure, shortened: as §1
# [4] = target: T1, Ribonucleoside-diphosphate reductase large subunit; experiment: Inhibitory activity of compound against mammalian ribonucleotide reductase; Range is 29-30; procedure, shortened: as §1
# [5] = target: T1, Ribonucleoside-diphosphate reductase large subunit; experiment: Inhibitory activity of compound against mammalian ribonucleotide reductase; Range is 9-15; procedure, shortened: as §1
# [6] = target: T1, Ribonucleoside-diphosphate reductase large subunit; experiment: Inhibitory activity of compound against mammalian ribonucleotide reductase; Range is 286-336; procedure, shortened: as §1
# [7] = target: T1, Ribonucleoside-diphosphate reductase large subunit; experiment: Inhibitory activity of compound against mammalian ribonucleotide reductase; Range is 110-230; procedure, shortened: as §1
# [8] = target: T1, Ribonucleoside-diphosphate reductase large subunit; experiment: Inhibitory activity of compound against mammalian ribonucleotide reductase; Range is 34-35; procedure, shortened: as §1
# [9] = target: Ribonucleoside-diphosphate reductase RR1 (Homo sapiens) (UniProt P23921+Q7LG56+P31350); experiment: Relative inhibitory potency against mammalian ribonucleotide reductase; assay type: protein-complex assay
# [10] = target: T1, Ribonucleoside-diphosphate reductase large subunit; experiment: Inhibitory activity of compound against mammalian ribonucleotide reductase; Range is 35-40; procedure, shortened: as §1
# [11] = target: T1, Ribonucleoside-diphosphate reductase large subunit; experiment: Inhibitory activity of compound against mammalian ribonucleotide reductase; Range is 32-38; procedure, shortened: as §1
# [12] = target: T1, Ribonucleoside-diphosphate reductase large subunit; experiment: Inhibitory activity of compound against mammalian ribonucleotide reductase; Range is 25-29; procedure, shortened: as §1
# [13] = target: T1, Ribonucleoside-diphosphate reductase large subunit; experiment: Inhibitory activity of compound against mammalian ribonucleotide reductase; Range is 40-42; procedure, shortened: as §1
# [14] = target: T1, Ribonucleoside-diphosphate reductase large subunit; experiment: Inhibitory activity of compound against mammalian ribonucleotide reductase; Range is 364-460; procedure, shortened: as §1
compound,measurement,setting,value
CC(=O)N[C@@H](CO)C(=O)N[C@@H](Cc1ccccc1)C(=O)N[C@H](C(=O)N[C@@H](CC(C)C)C(=O)N[C@@H](CC(=O)O)C(=O)N[C@@H](C)C(=O)N[C@@H](CC(=O)O)C(=O)N[C@@H](Cc1ccccc1)C(=O)O)[C@@H](C)O,IC50,[1],8 µM
CC(=O)N[C@@H](Cc1ccccc1)C(=O)N[C@H](C(=O)N[C@@H](CC(C)C)C(=O)N[C@@H](CC(=O)O)C(=O)N[C@@H](C)C(=O)N[C@@H](CCC(=O)O)C(=O)N[C@@H](Cc1ccccc1)C(=O)O)[C@@H](C)O,IC50,[2],450 µM
CC(=O)N[C@@H](Cc1ccccc1)C(=O)N[C@H](C(=O)N[C@@H](Cc1ccccc1)C(=O)N[C@@H](CC(=O)O)C(=O)N[C@@H](C)C(=O)N[C@@H](CC(=O)O)C(=O)N[C@@H](Cc1ccccc1)C(=O)O)[C@@H](C)O,IC50,[3],48 µM
CC(=O)N[C@@H](Cc1ccccc1)C(=O)N[C@H](C(=O)N[C@@H](CC(C)C)C(=O)N[C@@H](CC(=O)O)C(=O)N[C@@H](C)C(=O)N[C@@H](CC(C)C)C(=O)N[C@@H](Cc1ccccc1)C(=O)O)[C@@H](C)O,IC50,[4],29 µM
CC(=O)N[C@@H](CC(N)=O)C(=O)N[C@@H](CO)C(=O)N[C@@H](Cc1ccccc1)C(=O)N[C@H](C(=O)N[C@@H](CC(C)C)C(=O)N[C@@H](CC(=O)O)C(=O)N[C@@H](C)C(=O)N[C@@H](CC(=O)O)C(=O)N[C@@H](Cc1ccccc1)C(=O)O)[C@@H](C)O,IC50,[5],9 µM
CC(=O)N[C@@H](Cc1ccccc1)C(=O)N[C@H](C(=O)N[C@@H](CC(C)C)C(=O)N[C@@H](C)C(=O)N[C@@H](C)C(=O)N[C@@H](CC(=O)O)C(=O)N[C@@H](Cc1ccccc1)C(=O)O)[C@@H](C)O,IC50,[6],286 µM
CC(=O)N[C@@H](Cc1ccccc1)C(=O)N[C@H](C(=O)N[C@@H](CC(C)C)C(=O)N[C@@H](CC(=O)O)C(=O)NCC(=O)N[C@@H](CC(=O)O)C(=O)N[C@@H](Cc1ccccc1)C(=O)O)[C@@H](C)O,IC50,[7],110 µM
CC(=O)N[C@@H](Cc1ccccc1)C(=O)N[C@H](C(=O)N[C@@H](CC(C)C)C(=O)N[C@@H](CC(=O)O)C(=O)N[C@@H](C)C(=O)N[C@@H](C)C(=O)N[C@@H](Cc1ccccc1)C(=O)O)[C@@H](C)O,IC50,[8],34 µM
Ac-FALDADF-OH,RI,[9],24%
same,IC50,[10],35 µM
CC(=O)N[C@@H](Cc1ccccc1)C(=O)N[C@H](C(=O)N[C@@H](CC(C)C)C(=O)N[C@@H](CC(=O)O)C(=O)N[C@@H](C)C(=O)N[C@@H](CC(N)=O)C(=O)N[C@@H](Cc1ccccc1)C(=O)O)[C@@H](C)O,IC50,[11],32 µM
CC(=O)N[C@@H](Cc1ccccc1)C(=O)N[C@H](C(=O)N[C@@H](CC(C)C)C(=O)N[C@@H](CC(N)=O)C(=O)N[C@@H](C)C(=O)N[C@@H](CC(=O)O)C(=O)N[C@@H](Cc1ccccc1)C(=O)O)[C@@H](C)O,IC50,[12],25 µM
Ac-FSLDADF-OH,RI,[9],25%
same,IC50,[13],40 µM
CC(=O)N[C@@H](Cc1ccccc1)C(=O)N[C@H](C(=O)N[C@@H](CC(C)C)C(=O)N[C@@H](CC(=O)O)C(=O)N[C@@H](Cc1ccccc1)C(=O)O)[C@@H](C)O,IC50,[14],364 µM
